Experimental data published in article PMC3428732 (Analytical chemistry, 2012).
Square brackets hold non-standard residues; d marks the D form. Peptide text beside a SMILES is read from it. * marks the point of attachment. 6FAM = O=C1OC2(c3ccc(O)cc3Oc3cc(O)ccc32)c2cc(C(=O)*)ccc21; Phe(F5) = N[C@@H](Cc1c(F)c(F)c(F)c(F)c1F)C(=O)O; NMeR = CN[C@@H](CCCNC(=N)N)C(=O)O; NMeF = CN[C@@H](Cc1ccccc1)C(=O)O; βAla = NCCC(=O)O

Legend:
[1] = Peptide degradation in a HeLa cytosolic lysate; format: in vitro ADME, human; conditions: for half-life at 1 μM: human, HeLa cytosolic lysate
Procedure, shortened: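 Fluorescein-labelled peptide (1 μM) incubated at 37 °C with HeLa or LNCaP cytosolic lysate (3 mg mL⁻¹ total protein). Aliquots were quenched with HCl to 100 mM final; the 0 min point was acidified before peptide addition. Products were separated by CE-LIF, and fragments were identified by spiking in 250 nM standards. Initial rates were taken from the 0 and 5 min points, normalised to cytosolic protein (zmol pg⁻¹ s⁻¹). Triplicates used different lysates; mean ± SD.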

PKBα kinase = PKBα kinase (Homo sapiens, UniProt P31749); assay: in vitro kinase assay with purified PKBα; format: biochemical
Procedure, shortened: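 Active purified PKBα (6 nM) with N-terminally fluorescein-labelled peptide substrate (25 μM) at 30 °C. Buffer: 8 mM MOPS pH 7.0, 0.2 mM EDTA, 4 mM MgCl₂, 1 mM ATP. Aliquots were removed over time and stopped by heating at 90 °C for 4 min. Phosphorylation was quantified by CE-LIF. Triplicates used different enzyme aliquots on different days; mean ± SD.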

[2] = system: PKB activity in single LNCaP cells; assay: Peptide phosphorylation in single LNCaP cells; format: cell-based, human; conditions: LNCaP cells pre-incubated with 500 nM wortmannin (10 min), then loaded with VI-B, 5 min; n = 10

Chain of PKBα kinase (P31749 whole entry): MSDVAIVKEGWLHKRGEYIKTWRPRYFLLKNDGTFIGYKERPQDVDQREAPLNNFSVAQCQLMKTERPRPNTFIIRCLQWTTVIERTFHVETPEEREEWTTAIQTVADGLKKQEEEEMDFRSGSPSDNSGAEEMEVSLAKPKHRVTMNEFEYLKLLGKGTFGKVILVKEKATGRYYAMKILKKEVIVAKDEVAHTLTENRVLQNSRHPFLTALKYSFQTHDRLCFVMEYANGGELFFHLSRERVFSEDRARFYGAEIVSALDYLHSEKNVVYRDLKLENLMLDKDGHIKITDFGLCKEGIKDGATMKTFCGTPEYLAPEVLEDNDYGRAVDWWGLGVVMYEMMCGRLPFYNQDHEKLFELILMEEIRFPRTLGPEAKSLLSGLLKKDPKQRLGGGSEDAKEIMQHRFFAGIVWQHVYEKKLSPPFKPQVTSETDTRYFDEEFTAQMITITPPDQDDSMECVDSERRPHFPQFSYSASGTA

| SMILES | half-life at 1 μM [1] | further results |
| --- | --- | --- |
| C[C@H](NC(=O)[C@H](Cc1c(F)c(F)c(F)c(F)c1F)NC(=O)[C@@H](NC(=O)[C@H](Cc1ccccc1)NC(=O)[C@H](C)NC(=O)[C@H](CCCNC(=N)N)N(C)C(=O)[C@@H]1CCCN1C(=O)[C@H](CCCNC(=N)N)NC(=O)CNC(=O)c1ccc2c(c1)C1(OC2=O)c2ccc(O)cc2Oc2cc(O)ccc21)[C@@H](C)O)C(=O)N[C@@H](CCC(=O)O)C(=O)NCC(N)=O [V-A, 6FAM-GRP-MeArg-AFT-Phe(F5)-AEG] (6FAM-GRP[NMeR]AFT[Phe(F5)]AEG-NH2) | 88 min |  |
| C[C@H](NC(=O)[C@H](Cc1ccccc1)NC(=O)[C@@H](NC(=O)[C@@H](C)NC(=O)[C@H](C)NC(=O)[C@H](CCCNC(=N)N)N(C)C(=O)[C@@H]1CCCN1C(=O)[C@H](CCCNC(=N)N)NC(=O)CNC(=O)c1ccc2c(c1)C1(OC2=O)c2ccc(O)cc2Oc2cc(O)ccc21)[C@@H](C)O)C(=O)N[C@@H](CCC(=O)O)C(=O)NCC(N)=O [IV-B, 6FAM-GRP-MeArg-A-DAla-TFAEG] (6FAM-GRP[NMeR]A[dA]TFAEG-NH2) | 32 min |  |
| C[C@H](NC(=O)[C@H](CCCNC(=N)N)N(C)C(=O)[C@@H]1CCCN1C(=O)[C@H](CCCNC(=N)N)NC(=O)CNC(=O)c1ccc2c(c1)C1(OC2=O)c2ccc(O)cc2Oc2cc(O)ccc21)C(=O)N[C@@H](Cc1ccccc1)C(=O)N[C@H](C(=O)N[C@@H](Cc1ccccc1)C(=O)N[C@H](C)C(=O)N[C@@H](CCC(=O)O)C(=O)NCC(N)=O)[C@@H](C)O [V-B, 6FAM-GRP-MeArg-AFTF-DAla-EG] (6FAM-GRP[NMeR]AFTF[dA]EG-NH2) | 895 min | fold greater t1/2 than peptide IV-D ([1]; HeLa lysate): over 60 X |
| C[C@H](NC(=O)[C@H](Cc1ccccc1)NC(=O)[C@@H](NC(=O)[C@H](Cc1ccccc1)N(C)C(=O)[C@H](C)NC(=O)[C@H](CCCNC(=N)N)N(C)C(=O)[C@@H]1CCCN1C(=O)[C@H](CCCNC(=N)N)NC(=O)CNC(=O)c1ccc2c(c1)C1(OC2=O)c2ccc(O)cc2Oc2cc(O)ccc21)[C@@H](C)O)C(=O)N[C@@H](CCC(=O)O)C(=O)NCC(N)=O [IV-E, 6FAM-GRP-MeArg-A-MePhe-TFAEG] (6FAM-GRP[NMeR]A[NMeF]TFAEG-NH2) | 2 min |  |
| C[C@H](NC(=O)[C@H](C)NC(=O)[C@@H](CCCNC(=N)N)NC(=O)[C@@H]1CCCN1C(=O)[C@H](CCCNC(=N)N)NC(=O)CNC(=O)c1ccc2c(c1)C1(OC2=O)c2ccc(O)cc2Oc2cc(O)ccc21)C(=O)N[C@H](C(=O)N[C@@H](Cc1ccccc1)C(=O)N[C@@H](C)C(=O)N[C@@H](CCC(=O)O)C(=O)NCC(N)=O)[C@@H](C)O [III-D, 6FAM-GRP-DArg-AATFAEG] (6FAM-GRP[dR]AATFAEG-NH2) | 17 min |  |
| C[C@H](NC(=O)[C@H](Cc1ccccc1)NC(=O)[C@@H](NC(=O)CCNC(=O)[C@H](C)NC(=O)[C@H](CCCNC(=N)N)N(C)C(=O)[C@@H]1CCCN1C(=O)[C@H](CCCNC(=N)N)NC(=O)CNC(=O)c1ccc2c(c1)C1(OC2=O)c2ccc(O)cc2Oc2cc(O)ccc21)[C@@H](C)O)C(=O)N[C@@H](CCC(=O)O)C(=O)NCC(N)=O [IV-A, 6FAM-GRP-MeArg-A-βAla-TFAEG] (6FAM-GRP[NMeR]A[βAla]TFAEG-NH2) | 14 min |  |
| C[C@H](NC(=O)[C@H](Cc1ccccc1)NC(=O)[C@@H](NC(=O)[C@H](CCC(=O)O)NC(=O)[C@H](C)NC(=O)[C@H](CCCNC(=N)N)N(C)C(=O)[C@@H]1CCCN1C(=O)[C@H](CCCNC(=N)N)NC(=O)CNC(=O)c1ccc2c(c1)C1(OC2=O)c2ccc(O)cc2Oc2cc(O)ccc21)[C@@H](C)O)C(=O)N[C@@H](CCC(=O)O)C(=O)NCC(N)=O [IV-C, 6FAM-GRP-MeArg-A-Glu-TFAEG] (6FAM-GRP[NMeR]AETFAEG-NH2) | 37 min |  |
| C[C@H](NC(=O)[C@H](C)NC(=O)[C@H](CCCNC(=N)N)N(C)C(=O)[C@@H]1CCCN1C(=O)[C@H](CCCNC(=N)N)NC(=O)CNC(=O)c1ccc2c(c1)C1(OC2=O)c2ccc(O)cc2Oc2cc(O)ccc21)C(=O)N[C@H](C(=O)N[C@@H](Cc1ccccc1)C(=O)N[C@@H](C)C(=O)N[C@@H](CCC(=O)O)C(=O)NCC(N)=O)[C@@H](C)O [III-B, 6FAM-GRP-MeArg-AATFAEG] (6FAM-GRP[NMeR]AATFAEG-NH2) | 2 min | fold longer t50%P than peptide I (PKBα kinase): more than 50 X; 6-residue fragment (alanine-threonine bond hydrolysis), % of all peptide present ([1]; HeLa lysate, within 15 min): 92% |
| C[C@H](NC(=O)[C@H](Cc1ccccc1)NC(=O)[C@@H](NC(=O)[C@H](Cc1ccccc1)NC(=O)[C@H](C)NC(=O)[C@H](CCCNC(=N)N)N(C)C(=O)[C@@H]1CCCN1C(=O)[C@H](CCCNC(=N)N)NC(=O)CNC(=O)c1ccc2c(c1)C1(OC2=O)c2ccc(O)cc2Oc2cc(O)ccc21)[C@@H](C)O)C(=O)N[C@@H](CCC(=O)O)C(=O)NCC(N)=O [IV-D, 6FAM-GRP-MeArg-A-FTFAEG] (6FAM-GRP[NMeR]AFTFAEG-NH2) | 14 min | fold faster t50%P than peptide III-B (PKBα kinase): over 30 X |
| COC[C@H]1OC(=O)c2coc3c2[C@@]1(C)C1=C(C3=O)[C@@H]2CCC(=O)[C@@]2(C)C[C@H]1OC(C)=O [wortmannin, Wortmannin] |  | formation of phosphorylated product of VI-B [2]: 13% ± 12% |
